Where “and” joins values, the source holds several entries; their conditions need not be identical. Equal values may be shown once.
Experiments:
Type in all cases: physicochemical
[1] = Antioxidant activity assessed as trolox equivalent of ABTS radical scavenging activity after 10 mins by lipophilic-TEAC […] assay
In short: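 Lipophilic ABTS TEAC, a modification of the H-TEAC method. Trolox standards (1000, 500, 250, 125, 62.5 μM) and sample dilutions were prepared in 50% DMSO/H2O. Pure DMSO was added to give 10% final DMSO. Processing and measurement followed H-TEAC; quadruplicate, mean ± SD.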

[2] = Antioxidant activity assessed as trolox equivalent of ABTS radical scavenging activity after 10 mins by hydrophilic-TEAC fluorescence assay
In short: (§1)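 Hydrophilic TEAC (ABTS) or hydrophilic ORAC run by the previously reported method. Each sample was measured in quadruplicate; values are mean ± SD.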

[3] = Antioxidant activity assessed as trolox equivalent of […] radical scavenging activity preincubated for 30 mins followed by […] addition measured after 90 mins by lipophilic-ORAC fluorescence assay; conditions: 1.5 h
In short: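 Lipophilic ORAC adapted from the Madrona procedure. Trolox standards (200, 100, 50, 25, 12.5 μM) and sample dilutions were made in 7% (w/v) randomly methylated β-cyclodextrin in acetone/H2O (1:1), which also served as blank. Fluorescein and AAPH were prepared in 10 mM phosphate buffer, pH 7.4. AAPH was added after incubation. Read-out otherwise as H-ORAC; quadruplicate, mean ± SD.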

[4] = Antioxidant activity assessed as H2O2 scavenging activity after 15 mins
In short: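 H2O2 scavenging run by the previously reported method. Each sample was measured in triplicate; values are mean ± SD.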

[5] = Antioxidant activity assessed as trolox equivalent of APPH radical scavenging activity preincubated for 30 mins followed by APPH addition measured after 90 mins by hydrophilic-ORAC fluorescence assay; conditions: 1.5 h; in short: as §1
[6] = Antioxidant activity assessed as trolox equivalent of ABTS radical scavenging activity measured for 1 to 6 mins by lipophilic-TEAC […] assay
In short: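 Lipophilic TEAC adapted from the hydrophilic ABTS method: Trolox standards (1000, 500, 250, 125, 62.5 μM) and sample dilutions made in 50% DMSO. Pure DMSO added to wells, giving 10% DMSO final. Otherwise processed, measured and handled as in H-TEAC. Quadruplicate analyses, mean ± SD.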

[7] = Antioxidant activity assessed as trolox equivalent of […] radical scavenging activity preincubated for 30 mins followed by […] addition measured every 1.14 mins for 120 mins by lipophilic-ORAC fluorescence assay; conditions: 2 h
In short: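 Lipophilic ORAC (modified Madrona procedure): Trolox standards (200–12.5 μM) and samples diluted in 7% RMCD in acetone/water 1:1. Fluorescein and AAPH prepared in 10 mM phosphate buffer pH 7.4. Fluorescein mixed with standard, sample or RMCD blank, incubated as in H-ORAC, then AAPH added. Read-out and data handling as in H-ORAC. Quadruplicate, mean ± SD.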

Structure (SMILES) | Activity [1] [mmolequiv/mmol] | Activity [2] [mmolequiv/mmol] | Activity [3] | EC50 [4] [µM] | Activity [5] [mmolequiv/mmol] | Activity [6] [mMequiv] | Activity [7] [umolequiv/umol]
Oc1cc(O)c2c(c1)O[C@H](c1ccc(O)c(O)c1)[C@H](O)C2 [(-)-EPICATECHIN] | 5.01 | 3.71 | 15.69 mmolequiv/mmol | 4.1 | 9.98 |  | 
O=c1c(O)c(-c2ccc(O)c(O)c2)oc2cc(O)cc(O)c12 [QUERCETIN] | 4.84 | 4.85 | 11.94 mmolequiv/mmol | 6.1 | 9.36 | 3.1 | 10.4
O=C1c2c(O)cc(O)c([C@@H]3C(=O)c4c(O)cc(O)cc4O[C@H]3c3ccc(O)c(O)c3)c2O[C@H](c2ccc(O)c(O)c2)[C@H]1O | 5.29 | 5.58 | 15 mmolequiv/mmol | 2.8 | 13.73 |  | 
O=C1c2c(cc(O)c([C@@H]3C(=O)c4c(O)cc(O)cc4O[C@H]3c3ccc(O)c(O)c3)c2O)O[C@H](c2ccc(O)c(O)c2)[C@H]1O | 4.95 | 3.5 | 14.56 mmolequiv/mmol | 8.5 | 7.54 |  | 
CC1(C)C=Cc2c(cc3oc4c(O)c(O)ccc4c(=O)c3c2O)O1 [JACAREUBIN] | 2.06 | 0.84 | 2.74 mmolequiv/mmol | 26.3 | 1.16 |  | 
O=c1c2cc(O)ccc2oc2cccc(O)c12 | 1.33 | 0.4 | 2.95 mmolequiv/mmol | 80.2 | 2.43 |  | 
O=C1O[C@H]([C@@H](O)CO)C(O)=C1O [ASCORBIC ACID] | 1.09 | 1.16 | 0.73 mmolequiv/mmol | 24.2 | 0.62 | 1.05 | 
O=C1c2c(O)cc(O)cc2O[C@H](c2ccc(O)c(O)c2)C1O (single isomer, unassigned) [(+)-TAXIFOLIN] | 2.84 | 2.48 | 9.3 mmolequiv/mmol | 11.3 | 6.61 |  | 
CC(C)=CCc1c(O)cc2oc3c(O)c(O)ccc3c(=O)c2c1O | 2.96 | 0.89 | 3.81 mmolequiv/mmol | 19.7 | 1.06 |  | 
CC(C)=CC[C@H]1C[C@@]23C[C@@H](CC=C(C)C)C(C)(C)[C@@](CC=C(C)C)(C(=O)C(C(=O)c4ccc(O)c(O)c4)=C2OC1(C)C)C3=O [CAMBOGIN] | 1.67 | 0.48 | 3.68 mmolequiv/mmol | 83.3 | 0.6 |  | 
O=C1CC(c2ccc(O)cc2)Oc2cc(O)cc(O)c21 (racemic) | 2.94 | 1.98 | 7.35 mmolequiv/mmol | 8.6 | 6.2 | 1.14 | 
O=C1c2c(O)cc(O)c(-c3coc4cc(O)cc(O)c4c3=O)c2O[C@H](c2ccc(O)c(O)c2)[C@H]1O | 2.92 | 1.48 | 6.96 mmolequiv/mmol | 17.5 | 4.38 |  | 
COc1c(O)ccc2c1Oc1cc(O)c(CC=C(C)C)c(O)c1C(=O)O2 | 1.68 | 0.89 | 4.34 mmolequiv/mmol | ≤ 45.4 | 2.5 |  | 
Cc1cc(C(C)(C)C)c(O)c(C(C)(C)C)c1 [BUTYLATED HYDROXYTOLUENE] | 0.76 |  | 0.2 mmolequiv/mmol and 0.12 umolequiv/umol |  |  | 0.27 | 
COc1cc(C(=O)c2c(O)cc3c(c2OC)C=CC(C)(C)O3)ccc1O | 1.04 | 0.4 | 4.87 mmolequiv/mmol | ≤ 53.4 | 2.44 |  | 
C=C(C)[C@@H](CC=C(C)C)C[C@@]12C[C@@H](CC=C(C)C)C(C)(C)[C@@](CC=C(C)C)(C(=O)C(C(=O)c3ccc(O)c(O)c3)=C1O)C2=O [GARCINOL] | 1.92 | 0.81 | 3.44 mmolequiv/mmol | 15.7 | 1.28 |  | 

Reference: ChEMBL document CHEMBL3421535, “Antioxidative compounds from Garcinia buchananii stem bark” (J Nat Prod, 2015)
